How the values were obtained:
Trypanosoma cruzi = test: Antitrypanosomal activity against intracellular amastigotes stage of recombinant Trypanosoma cruzi Tulahuen expressing beta galactosidase infected in NIH/3T3 cells assessed as growth inhibition after 4 days by HTS-ready assay; assay type: functional, organism-based; conditions: NIH3T3, 96 h
Outline: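 NIH-3T3 fibroblasts were mixed 1:1 with β-galactosidase-expressing Tulahuen trypomastigotes from LLC-MK2 culture supernatants, at 1x10^3 cells/well, onto pre-dispensed compounds (50 to 0.00085 μM, DMSO ≤0.5%). Cultures were held 4 days at 37 °C, 5% CO2. Resorufin-β-D-galactopyranoside (5 µM in PBS with Igepal) was added for 4 h at room temperature, and fluorescence was read at 531/595 nm. Untreated parasites served as negative control.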

[1] = Cytotoxicity against mouse NIH/3T3 cells after 4 days by CellTiter-Glo luminiscence assay; assay type: cell-based, NIH3T3; conditions: read-out: TC50
Outline: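 Mouse embryonic fibroblasts were seeded at 1x10^3 cells/well onto pre-dispensed compounds (top concentration 100 μM) for 4 days at 37 °C, 5% CO2. Controls were 0.5% DMSO (100% viable) and amphotericin B 50 μM (100% toxicity). Viability was measured as ATP by CellTiter-Glo luminescence at room temperature. TC50 was obtained by nonlinear regression.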

HepG2 = test: Cytotoxicity against human HepG2 cells 48 hrs by CellTiter-Glo luminiscence assay; assay type: functional; conditions: HepG2, 48 h, read-out: TC50 (the source's name)
Outline: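 Human hepatoma cells were plated at 3,000 cells/well onto pre-dispensed compounds, handled as for the fibroblast assay, and incubated 48 h at 37 °C, 5% CO2. ATP-based viability was read by CellTiter-Glo luminescence after room-temperature incubation. TC50 was obtained by nonlinear regression.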

[2] = Selectivity index, ratio of TC50 for mouse NIH/3T3 cells to IC50 for amastigotes stage of recombinant Trypanosoma cruzi Tulahuen expressing beta galactosidase infected in NIH/3T3 cells; assay type: toxicity, cell-based; conditions: read-out: Selectivity Index

Compound	IC50 (Trypanosoma cruzi; read-out: IC50) [µM]	IC50 (Trypanosoma cruzi; read-out: pIC50 (converted)) [µM]	CC50 at 96 h [1] [µM]	CC50 (HepG2) [µM]	selectivity ratio [2]
C/C(=N\Nc1nc(-c2cccc3ccccc23)cs1)c1ccccn1	0.93	0.933	4.47	> 100	–
C/C(=N\Nc1nc(-c2ccc(Cl)cc2Cl)cs1)c1ccccn1	1.55	1.55	2	> 100	–
C/C(=N\Nc1nc(-c2ccccc2)cs1)c1ccccn1	1.12	1.12	3.89	91.2	–
C/C(=N\Nc1nc(-c2cccc([N+](=O)[O-])c2)cs1)c1ccccn1	0.89	0.891	3.63	> 100	–
CC/C(=N\Nc1nc(-c2ccc(Br)cc2)c(C)s1)c1cccc(Br)c1	24.6	24.5	33.1	> 100	–
C/C(=N\Nc1nc(-c2ccc(Br)cc2)cs1)c1ccccn1	1	1	3.98	85.1	–
O=[N+]([O-])c1ccc(-c2csc(N/N=C/c3ccccn3)n2)cc1	11	–	> 50.1	> 100	–
O=[N+]([O-])c1cccc(-c2csc(N/N=C/c3ccccn3)n2)c1	1.62	1.62	38	> 100	23.5
C/C(=N\Nc1nc(-c2ccc(Br)cc2)c(C)s1)c1ccccn1	1.35	1.35	2	> 100	–
Cc1ccccc1SC/C=N/NC(N)=S	4.9	4.9	> 50.1	> 100	–
CC/C(=N\Nc1nc(-c2ccccc2)cs1)c1cccc(Br)c1	18.2	18.2	26.3	> 100	–
C/C(=N\Nc1nc(-c2ccc(Cl)cc2)cs1)c1ccccn1	1.05	1.05	5.25	> 100	–
CC/C(=N\Nc1nc(-c2ccc(C)cc2)cs1)c1cccc(Br)c1	26.3	26.3	> 50.1	> 100	–
COc1ccc(SC/C=N/NC(N)=S)cc1	17.4	17.4	0.52	> 100	–
Cc1sc(N/N=C/c2ccccn2)nc1-c1ccc(Br)cc1	1.38	1.38	18.6	> 100	–
CC/C(=N\Nc1nc(-c2ccc(OC)cc2)cs1)c1cccc(Br)c1	30.2	30.2	> 50.1	> 100	–
C/C(=N\Nc1nc(-c2ccc(C)cc2)cs1)c1ccccn1	1.7	1.7	4.47	> 100	–
NC(=S)N/N=C/CSc1ccc(Br)cc1	1.62	1.62	28.8	53.7	–
C/C(=N\Nc1nc(-c2ccc(F)cc2)cs1)c1ccc(Cl)c(Cl)c1	16.2	16.2	28.2	> 100	–
Clc1ccc(-c2csc(N/N=C/c3ccccn3)n2)c(Cl)c1	1.05	1.05	14.5	> 100	–
NC(=S)N/N=C/CSc1ccccc1	9.33	9.33	3.55	> 100	–
Cc1cccc(SC/C=N/NC(N)=S)c1	3.24	3.24	> 50.1	> 100	–
COc1ccc(-c2csc(N/N=C/c3ccccn3)n2)cc1	2.69	2.69	11.5	> 100	–
CC/C(=N\Nc1nc(-c2cccc([N+](=O)[O-])c2)cs1)c1cccc(Br)c1	22.9	22.9	38	> 100	–
CCC1S/C(=N/N=C(\C)c2ccc(Cl)c(Cl)c2)N(c2ccccc2)C1=O (configuration not stated)	> 50.1	–	> 50.1	> 100	–

Compound	IC50 (Trypanosoma cruzi; read-out: IC50) [µM]	IC50 (Trypanosoma cruzi; read-out: pIC50 (converted)) [µM]	CC50 at 96 h [1] [µM]	CC50 (HepG2) [µM]	selectivity ratio [2]
C(=N\Nc1nc(-c2cccc3ccccc23)cs1)/c1ccccn1	3.39	3.39	7.24	> 100	–
NC(=S)N/N=C/CSc1ccc(F)cc1	5.89	5.89	> 50.1	> 100	–
Cc1ccc(SC/C=N/NC(N)=S)cc1	6.46	6.46	> 50.1	> 100	–
C(=N\Nc1nc(-c2ccccc2)cs1)/c1ccccn1	2.19	2.19	17	> 100	–
Cc1ccc(-c2csc(N/N=C/c3ccccn3)n2)cc1	2.63	2.63	43.6	> 100	–
NC(=S)N/N=C/CSc1ccccc1Cl	3.09	3.09	> 50.1	> 100	–
Clc1ccc(-c2csc(N/N=C/c3ccccn3)n2)cc1Cl	0.79	0.794	10.7	> 100	–
C/C(=N\Nc1nc(C)cs1)c1ccc(Cl)c(Cl)c1	8.32	8.32	38.9	> 100	–
Clc1ccc(-c2csc(N/N=C/c3ccccn3)n2)cc1	1.86	1.86	> 50.1	> 100	26.9
C/C(=N\Nc1nc(-c2ccccc2)c(C)s1)c1ccc(Cl)c(Cl)c1	4.9	4.9	28.2	> 100	–
NC(=S)N/N=C/CSc1ccc(Cl)cc1	2.09	2.09	39.8	75.9	–
COc1ccc(-c2csc(N/N=C(\C)c3ccccn3)n2)cc1	2.24	2.24	3.47	> 100	–
Fc1ccc(-c2csc(N/N=C/c3ccccn3)n2)cc1	2.29	2.29	> 50.1	18.2	–
C/C(=N\Nc1nc(-c2ccc(Cl)c(Cl)c2)cs1)c1ccccn1	1.26	1.26	2.34	> 100	–
NC(=S)N/N=C/CSc1cc(Cl)ccc1Cl	2.57	2.57	> 50.1	> 100	–
C/C(=N\Nc1nc(-c2ccc([N+](=O)[O-])cc2)cs1)c1ccccn1	1.26	1.26	20.9	> 100	–
C/C(=N\N=C(\N)S)c1ccc(Cl)c(Cl)c1	0.63	–	17.8	43.6	–
Brc1ccc(-c2csc(N/N=C/c3ccccn3)n2)cc1	2.24	2.24	14.1	> 100	–
COc1ccc(-c2csc(N/N=C(\C)c3ccc(Cl)c(Cl)c3)n2)cc1	17	17	> 50.1	> 100	–
CNC(=S)N/N=C(\C)c1ccc(Cl)c(Cl)c1	17	–	> 50.1	> 100	–
NC(=S)N/N=C/CSc1cccc(Cl)c1	1.78	1.78	> 50.1	> 100	28.1
C/C(=N\N=C1\SC(C(C)C)C(=O)N1c1ccccc1)c1ccc(Cl)c(Cl)c1 (configuration not stated)	> 50.1	–	> 50.1	> 100	–
Cc1ccc(C)c(SC/C=N/NC(N)=S)c1	3.24	3.24	20.9	> 100	–
C/C(=N\N=C1\SC(C)C(=O)N1c1ccccc1)c1ccc(Cl)c(Cl)c1 (configuration not stated)	> 50.1	–	> 50.1	> 100	–
C/C(=N\Nc1nc(-c2ccc(F)cc2)cs1)c1ccccn1	1.32	1.32	4.9	91.2	–
